Results as given in ChEMBL document CHEMBL1772956, “Synthesis and binding affinity of novel mono- and bivalent morphinan ligands for κ, μ, and δ opioid receptors” (Bioorg Med Chem, 2011).
Active and inactive are the calls of the source. The calls are words filed in the database; no cut-off is given here.

Assays:
[1] = molecular target: T1, Kappa-type opioid receptor (Homo sapiens, UniProt P41145); test: Agonist activity at human kappa-opioid receptor expressed in CHO cells assessed as stimulation of [35S]GTPgammaS binding after 60 mins by scintillation counting; type: functional, cell-based
T1 sequence (P41145 whole entry): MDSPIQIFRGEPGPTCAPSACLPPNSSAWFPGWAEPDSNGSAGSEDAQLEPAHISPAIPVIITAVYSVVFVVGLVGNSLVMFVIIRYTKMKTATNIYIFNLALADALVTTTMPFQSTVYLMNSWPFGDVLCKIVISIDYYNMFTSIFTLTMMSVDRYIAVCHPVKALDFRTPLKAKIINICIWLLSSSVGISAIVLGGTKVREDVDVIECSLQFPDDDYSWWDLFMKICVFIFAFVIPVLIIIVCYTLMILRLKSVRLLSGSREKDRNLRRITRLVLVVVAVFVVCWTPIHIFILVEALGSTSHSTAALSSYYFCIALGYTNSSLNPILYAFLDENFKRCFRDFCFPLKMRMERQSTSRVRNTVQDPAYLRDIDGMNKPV
Method in brief: (§1)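 Membranes from CHO cells stably expressing human κ or μ opioid receptor were incubated with 12 compound concentrations in 50 mM Tris-HCl pH 7.4 with 3 μM GDP, 3 mM MgCl2, 0.2 mM EGTA and 100 mM NaCl. [35S]GTPγS was 0.08 nM final, 60 min at 30°C, and 10 μM GTPγS gave nonspecific binding. Samples were filtered and counted. EC50 and Emax (% stimulation over basal) came from three experiments in triplicate.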

[2] = molecular target: T1, Kappa-type opioid receptor; test: Antagonist activity at human kappa-opioid receptor expressed in CHO cells assessed as inhibition of U69593-induced [35S]GTPgammaS binding after 60 mins by scintillation counting relative to control; type: functional, cell-based
Mu-type opioid receptor [3] = molecular target: T2, Mu-type opioid receptor (Homo sapiens, UniProt P35372); test: Antagonist activity at human mu-opioid receptor expressed in CHO cells assessed as inhibition of DAMGO-induced [35S]GTPgammaS binding after 60 mins by scintillation counting relative to control; type: functional, cell-based
T2 sequence (P35372 whole entry): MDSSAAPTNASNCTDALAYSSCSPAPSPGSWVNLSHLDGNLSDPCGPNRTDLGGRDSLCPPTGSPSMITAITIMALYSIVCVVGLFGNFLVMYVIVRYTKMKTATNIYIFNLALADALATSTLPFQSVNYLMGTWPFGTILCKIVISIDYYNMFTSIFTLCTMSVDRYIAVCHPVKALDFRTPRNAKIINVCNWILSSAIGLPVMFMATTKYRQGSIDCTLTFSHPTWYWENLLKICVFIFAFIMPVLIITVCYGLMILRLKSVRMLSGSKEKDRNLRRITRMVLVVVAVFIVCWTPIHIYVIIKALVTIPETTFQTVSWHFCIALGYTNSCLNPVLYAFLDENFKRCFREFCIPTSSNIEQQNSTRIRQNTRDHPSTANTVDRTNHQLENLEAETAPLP
Method in brief: (§2)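 Human μ receptor CHO membranes were incubated with 200 nM DAMGO to drive [35S]GTPγS (0.08 nM) binding, with 12 compound concentrations up to 10 μM, in Tris pH 7.4/GDP/MgCl2/EGTA/NaCl buffer, 60 min at 30°C. Nonspecific binding was with 10 μM GTPγS. Samples were filtered and counted.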

[4] = molecular target: T1, Kappa-type opioid receptor; test: Antagonist activity at human kappa-opioid receptor expressed in CHO cells assessed as inhibition of U69593-induced [35S]GTPgammaS binding after 60 mins by scintillation counting; type: functional, cell-based
Mu-type opioid receptor [5] = molecular target: T2, Mu-type opioid receptor; test: biochemical; type: cell-based, CHO
Mu-type opioid receptor [6] = molecular target: T2, Mu-type opioid receptor; test: Agonist activity at human mu-opioid receptor expressed in CHO cells assessed as stimulation of [35S]GTPgammaS binding after 60 mins by scintillation counting; type: functional, cell-based; method in brief: as §1
Homo sapiens [7] = organism: Homo sapiens; test: Selectivity ratio of Ki for human kappa opioid receptor over Ki for human mu opioid receptor
[8] = molecular target: T1, Kappa-type opioid receptor; test: Agonist activity at human kappa-opioid receptor expressed in CHO cells assessed as stimulation of [35S]GTPgammaS binding after 60 mins by scintillation counting relative to control; type: functional, cell-based; method in brief: as §1
Mu-type opioid receptor [9] = molecular target: T2, Mu-type opioid receptor; test: Agonist activity at human mu-opioid receptor expressed in CHO cells assessed as stimulation of [35S]GTPgammaS binding after 60 mins by scintillation counting relative to control; type: functional, cell-based; method in brief: as §1
[10] = molecular target: Delta-type opioid receptor (Homo sapiens, UniProt P41143); test: Displacement of [3H]naltrindole from human delta-opioid receptor expressed in CHO cells after 3 hrs by scintillation counting; type: cell-based
Chain of Delta-type opioid receptor (P41143 whole entry): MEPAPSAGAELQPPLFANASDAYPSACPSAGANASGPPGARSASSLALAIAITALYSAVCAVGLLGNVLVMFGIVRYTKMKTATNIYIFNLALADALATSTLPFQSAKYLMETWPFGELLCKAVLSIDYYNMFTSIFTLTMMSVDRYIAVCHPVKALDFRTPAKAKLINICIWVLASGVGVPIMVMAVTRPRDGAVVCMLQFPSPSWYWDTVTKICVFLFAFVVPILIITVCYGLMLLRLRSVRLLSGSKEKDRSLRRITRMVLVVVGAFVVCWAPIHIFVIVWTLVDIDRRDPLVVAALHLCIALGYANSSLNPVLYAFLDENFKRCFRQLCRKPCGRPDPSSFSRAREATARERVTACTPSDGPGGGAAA

Homo sapiens [11] = organism: Homo sapiens; test: Selectivity ratio of Ki for human kappa opioid receptor over Ki for human delta opioid receptor
Mu-type opioid receptor [12] = molecular target: T2, Mu-type opioid receptor; test: Antagonist activity at human mu-opioid receptor expressed in CHO cells assessed as inhibition of DAMGO-induced [35S]GTPgammaS binding after 60 mins by scintillation counting; type: functional, cell-based; method in brief: as §2
[13] = molecular target: T1, Kappa-type opioid receptor; test: biochemical; type: cell-based, CHO
Mu-type opioid receptor [14] = molecular target: T2, Mu-type opioid receptor; test: Antagonist activity at human mu-opioid receptor expressed in CHO cells assessed as inhibition of DAMGO-induced [35S]GTPgammaS binding at 10 uM after 60 mins by scintillation counting; type: functional, cell-based; method in brief: as §2
Mu-type opioid receptor [15] = molecular target: T2, Mu-type opioid receptor; test: Antagonist activity at human mu-opioid receptor expressed in CHO cells assessed as inhibition of DAMGO-induced [35S]GTPgammaS binding at 10 uM after 60 mins by scintillation counting relative to control; type: functional, cell-based; method in brief: as §2

## CO[C@@]12CCCC[C@@]13CCN(CC1CCC1)[C@@H]2Cc1ccc(OC(=O)CCCCCCCCC(=O)OCc2ccccc2)cc13
[1]
  EC50: 2.1 nM
[2]
  Imax: 30%
Mu-type opioid receptor [3]
  Imax: 28%
[4]; read-out: IC50
  IC50: 6.4 nM
Mu-type opioid receptor [5]
  Ki: 0.15 nM
Mu-type opioid receptor [6]
  EC50: 1.7 nM
Homo sapiens [7]
  Ratio Ki: 1
[8]
  Emax: 90%
Mu-type opioid receptor [9]
  Emax: 54%
[10]
  Ki: 14 nM
Homo sapiens [11]
  Ratio Ki: 93
Mu-type opioid receptor [12]
  IC50: 7.6 nM
[13]
  Ki: 0.23 nM

## C=CCN1CC[C@]23c4c5ccc(OC(=O)CCCCCCCCC(=O)Oc6ccc7c(c6)[C@@]68CCCC[C@@]6(OC)[C@@H](C7)N(CC6CCC6)CC8)c4O[C@H]2C(=O)CC[C@@]3(O)[C@H]1C5
[1]
  EC50: 18 nM
[2]
  Imax: 33%
Mu-type opioid receptor [3]
  Imax: 45%
[4]; read-out: IC50
  IC50: 7.7 nM
Mu-type opioid receptor [5]
  Ki: 0.55 nM
Mu-type opioid receptor [6]
  EC50: 10 nM
Homo sapiens [7]
  Ratio Ki: 4
[8]
  Emax: 80%
Mu-type opioid receptor [9]
  Emax: 62%
[10]
  Ki: 39 nM
Homo sapiens [11]
  Ratio Ki: 280
Mu-type opioid receptor [12]
  IC50: 19 nM
[13]
  Ki: 0.14 nM

## O=C(/C=C/C(=O)Oc1ccc2c(c1)[C@@]13CCCC[C@H]1[C@@H](C2)N(CC1CCC1)CC3)Oc1ccc2c(c1)[C@@]13CCCC[C@H]1[C@@H](C2)N(CC1CCC1)CC3
Homo sapiens [7]
  Ratio Ki: 3
Homo sapiens [11]
  Ratio Ki: 120

## O=C(CCCCCCCCC(=O)Nc1nc2cc3c(cc2s1)C[C@@H]1[C@@H]2CCCC[C@]32CCN1CC1CC1)Nc1nc2cc3c(cc2s1)C[C@@H]1[C@@H]2CCCC[C@]32CCN1CC1CC1
[1]
  EC50: 5.5 nM
[2]
  Imax: inactive
Mu-type opioid receptor [14]
  inhibition: inactive
[4]; cho
  IC50: Not Active
Mu-type opioid receptor [5]
  Ki: 8.8 nM
Mu-type opioid receptor [6]
  EC50: 130 nM
Homo sapiens [7]
  Ratio Ki: 24
[8]
  Emax: 130%
Mu-type opioid receptor [9]
  Emax: 25%
[10]
  Ki: 170 nM
Homo sapiens [11]
  Ratio Ki: 460
[13]
  Ki: 0.37 nM
Mu-type opioid receptor [15]
  inhibition: 74%

## CO[C@@]12CCCC[C@@]13CCN(CC1CCC1)[C@@H]2Cc1ccc(O)cc13
[1]
  EC50: 2.8 nM
[2]
  Imax: 37%
Mu-type opioid receptor [3]
  Imax: 50%
[4]; read-out: IC50
  IC50: 22 nM
Mu-type opioid receptor [5]
  Ki: 0.14 nM
Mu-type opioid receptor [6]
  EC50: 3.6 nM
Homo sapiens [7]
  Ratio Ki: 1
[8]
  Emax: 90%
Mu-type opioid receptor [9]
  Emax: 50%
[10]
  Ki: 8.1 nM
Homo sapiens [11]
  Ratio Ki: 58
Mu-type opioid receptor [12]
  IC50: 9.3 nM
[13]
  Ki: 0.2 nM

## c1c2c(cc3sc(NCCCCCCCCCCNc4nc5cc6c(cc5s4)C[C@@H]4[C@@H]5CCCC[C@]65CCN4CC4CC4)nc13)C[C@@H]1[C@@H]3CCCC[C@]23CCN1CC1CC1
[1]
  EC50: 7.3 nM
[2]
  Imax: inactive
Mu-type opioid receptor [3]
  Imax: 71%
[4]; cho
  IC50: Not Active
Mu-type opioid receptor [5]
  Ki: 2.5 nM
Mu-type opioid receptor [6]
  EC50: 22 nM
Homo sapiens [7]
  Ratio Ki: 9
[8]
  Emax: 130%
Mu-type opioid receptor [9]
  Emax: 38%
[10]
  Ki: 39 nM
Homo sapiens [11]
  Ratio Ki: 140
Mu-type opioid receptor [12]
  IC50: 390 nM
[13]
  Ki: 0.27 nM

## C=CCN1CC[C@]23c4c5ccc(OC(=O)CCCCCCCCC(=O)Oc6ccc7c(c6)[C@@]68CCCC[C@@]6(O)[C@@H](C7)N(CC6CCC6)CC8)c4O[C@H]2C(=O)CC[C@@]3(O)[C@H]1C5
[1]
  EC50: 12 nM
[2]
  Imax: 35%
Mu-type opioid receptor [3]
  Imax: 73%
[4]; read-out: IC50
  IC50: 49 nM
Mu-type opioid receptor [5]
  Ki: 0.82 nM
Mu-type opioid receptor [6]
  EC50: 2 nM
Homo sapiens [7]
  Ratio Ki: 3
[8]
  Emax: 74%
Mu-type opioid receptor [9]
  Emax: 19%
[10]
  Ki: 35 nM
Homo sapiens [11]
  Ratio Ki: 130
Mu-type opioid receptor [12]
  IC50: 34 nM
[13]
  Ki: 0.28 nM

## Nc1nc2cc3c(cc2s1)C[C@@H]1[C@@H]2CCCC[C@]32CCN1CC1CC1
Homo sapiens [7]
  Ratio Ki: 31
Homo sapiens [11]
  Ratio Ki: 592

## O=C(CCCCCCCCC(=O)Oc1ccc2c(c1)[C@@]13CCCC[C@H]1[C@@H](C2)N(CC1CCC1)CC3)Oc1ccc2c(c1)[C@@]13CCCC[C@H]1[C@@H](C2)N(CC1CCC1)CC3
Homo sapiens [7]
  Ratio Ki: 2
Homo sapiens [11]
  Ratio Ki: 90

## O=C(CCCCCCCCC(=O)Oc1ccc2c(c1)[C@@]13CCCC[C@@]1(O)[C@@H](C2)N(CC1CCC1)CC3)Oc1ccc2c(c1)[C@@]13CCCC[C@H]1[C@@H](C2)N(CC1CCC1)CC3
[1]
  EC50: 0.84 nM
[2]
  Imax: 23%
Mu-type opioid receptor [3]
  Imax: 50%
[4]; read-out: IC50
  IC50: 3.7 nM
Mu-type opioid receptor [5]
  Ki: 0.089 nM
Mu-type opioid receptor [6]
  EC50: 1.2 nM
Homo sapiens [7]
  Ratio Ki: 1
[8]
  Emax: 100%
Mu-type opioid receptor [9]
  Emax: 46%
[10]
  Ki: 8 nM
Homo sapiens [11]
  Ratio Ki: 110
Mu-type opioid receptor [12]
  IC50: 3.4 nM
[13]
  Ki: 0.073 nM

## CO[C@@]12CCCC[C@@]13CCN(CC1CCC1)[C@@H]2Cc1ccc(OC(=O)CCCCCCCCC(=O)Oc2ccc4c(c2)[C@@]25CCCC[C@@]2(OC)[C@@H](C4)N(CC2CCC2)CC5)cc13
[1]
  EC50: 2.4 nM
[2]
  Imax: 43%
Mu-type opioid receptor [3]
  Imax: 44%
[4]; read-out: IC50
  IC50: 17 nM
Mu-type opioid receptor [5]
  Ki: 0.26 nM
Mu-type opioid receptor [6]
  EC50: 1.8 nM
Homo sapiens [7]
  Ratio Ki: 1
[8]
  Emax: 83%
Mu-type opioid receptor [9]
  Emax: 42%
[10]
  Ki: 13 nM
Homo sapiens [11]
  Ratio Ki: 50
Mu-type opioid receptor [12]
  IC50: 260 nM
[13]
  Ki: 0.37 nM
